This note sets out measurements from PubChem BioAssay.

Experiment [1] can be described thus: hit retest on RPL19A-GFP reporter strain – cell-based, S. cerevisiae, flow cytometry, cherry picks, mother/daughter gates, confirmation (AID 2270;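 active = GFP response below 50% of the DMSO control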). Conditions: 3 h, at 10 µM, stronger effect = lower value, 100 = same GFP as DMSO wells. For orientation: In flow cytometry, cells or beads pass a laser one at a time.
Experiment [2] is described as follows: yeast TOR pathway reporter LAP4-GFP change – cell-based, cherry picks, flow cytometry, mother/daughter gates, confirmation (AID 2271;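 active = GFP response above 150% of the DMSO control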;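 also: ratio of sample to DMSO plate mean so 100% equals DMSO level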). To be noted: S. cerevisiae LAP4-GFP strain, 3 h, at 10 µM, stronger effect = higher value, 100 means same as DMSO control. The gist of the method:
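material = Alexa 633-stained baker's yeast GFP-fusion strain | amount = 0.2 OD600 cells | schedule = 30 °C, 3 h compound incubation, rotating | signal = GFP by flow cytometry | measure = per-gate (all, mother, daughter) GFP response vs DMSO | controls = positive rapamycin (400 ng/mL), negative DMSO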

A short description of experiment [3]: TOR pathway reporter MEP2-GFP, retest of hits – S. cerevisiae, flow cytometry GFP, cherry picks, confirmation (AID 2272;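 active = GFP response above 150% of the DMSO control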;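 also: ratio of well signal to plate DMSO mean so 100% equals DMSO level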). To be noted: S. cerevisiae MEP2-GFP strain, 3 h, at 10 µM, stronger effect = higher value.
A short description of experiment [4]: yeast AGP1-GFP fluorescence change, single-dose – cell-based, flow cytometry, S. cerevisiae, cherry picks, confirmation (AID 2273).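 Also: median GFP channel fluorescence over the whole cell population gate.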 Conditions: S. cerevisiae AGP1-GFP strain, 3 h, at 10 µM.
Experiment [5] can be described thus: TOR pathway CIT2 reporter hit retest – S. cerevisiae, GFP fusion, cherry picks, mother/daughter gates, confirmation (AID 2274). Conditions: S. cerevisiae CIT2-GFP strain, flow cytometry, 3 h, at 10 µM, stronger effect = higher value.
Where [6] appears, read: measured here: daughter cell gate.
Setting [7] is: measured here: mother cell gate.
[8] abbreviates: measured here: daughter cell gate response.
Where [9] appears, read: measured here: mother cell gate response.

The source made the active and inactive calls.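 The calls were made as follows, unless noted: active = GFP response above 150% of the DMSO level; inconclusive = fewer than 70 events counted for a yeast strain; inactive = the rest.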

Turning to `O=[N+]([O-])c1cc(CN2CCN(c3ccccc3)CC2)c(O)c2ncccc12`, the GFP response vs DMSO in experiment [1] was 76.4% (inactive); in experiment [1] (setting [6]) it was 108%; in experiment [1] (setting [7]) it was 59.5%; in experiment [3], 114% (inactive). Also, the GFP response relative to DMSO in experiment [2] is 161% (active); in experiment [2] (setting [8]) it was 138%; in experiment [2] (setting [9]), 165%. The GFP response, % of DMSO in experiment [4] was 78.8% (inactive); in experiment [5] it was 97.3% (inactive); in experiment [5] (setting [6]), 106%; in experiment [5] (setting [7]), 88.2%.

For `COc1ccc(CNC(=O)c2nc(S(=O)(=O)Cc3ccccc3)ncc2Cl)cc1`, the GFP response vs DMSO was 102% (inactive) in experiment [1], 104% in experiment [1] (setting [6]), 101% in experiment [1] (setting [7]) and 116% (inactive) in experiment [3]. The GFP response relative to DMSO in experiment [2] is 107% (inactive); in experiment [2] (setting [8]), 107%; in experiment [2] (setting [9]), 108%. Further, the GFP response, % of DMSO in experiment [4] is 103% (inactive); in experiment [5], 106% (inactive); in experiment [5] (setting [6]), 106%; in experiment [5] (setting [7]) it was 105%.

Consider `O=C(COc1ccc(OCc2ccccc2)cc1)NN=C1CCCC1`, for which the GFP response vs DMSO in experiment [1] was 98% (inactive); in experiment [1] (setting [6]), 98.4%; in experiment [1] (setting [7]), 97.1%; in experiment [3], 103% (inactive). Moreover, the GFP response relative to DMSO in experiment [2] was 107% (inactive); in experiment [2] (setting [8]) it was 104%; in experiment [2] (setting [9]) it was 109%. For the same molecule, the GFP response, % of DMSO in experiment [4] is 99.5% (inactive); in experiment [5] it was 100% (inactive); in experiment [5] (setting [6]), 101%; in experiment [5] (setting [7]), 99.3%.

For `COc1cc(NC(=O)c2ccccc2F)ccc1NC(=O)c1cc2ccccc2o1`, the GFP response vs DMSO was 87.2% (inactive) in experiment [1], 90.2% in experiment [1] (setting [6]), 88.8% in experiment [1] (setting [7]) and 107% (inactive) in experiment [3]. The GFP response relative to DMSO in experiment [2] is 97% (inactive); in experiment [2] (setting [8]), 97.5%; in experiment [2] (setting [9]), 97.3%. Also, the GFP response, % of DMSO in experiment [4] was 101% (inactive); in experiment [5], 100% (inactive); in experiment [5] (setting [6]), 97.4%; in experiment [5] (setting [7]) it was 98.1%.

Regarding `CCCN1CCc2c(sc(NC(=S)NC(=O)c3ccccc3)c2C#N)C1`, the GFP response vs DMSO is 100% (inactive) in experiment [1], 99.6% in experiment [1] (setting [6]), 97.8% in experiment [1] (setting [7]) and 187% (active) in experiment [3]. Moreover, the GFP response relative to DMSO in experiment [2] was 116% (inactive); in experiment [2] (setting [8]), 107%; in experiment [2] (setting [9]), 120%. Further, the GFP response, % of DMSO was 102% (inactive) in experiment [4], 106% (inactive) in experiment [5], 99.2% in experiment [5] (setting [6]) and 108% in experiment [5] (setting [7]).

Take `O=C(O)c1ccn2c(C(=O)c3ccc(Cl)cc3)c(-c3ccccc3)cc2c1`: the GFP response vs DMSO in experiment [1] is 96.2% (inactive); in experiment [1] (setting [6]), 92.3%; in experiment [1] (setting [7]) it was 99.8%; in experiment [3], 104% (inactive). Moreover, the GFP response relative to DMSO is 114% (inactive) in experiment [2], 107% in experiment [2] (setting [8]) and 115% in experiment [2] (setting [9]). Moreover, the GFP response, % of DMSO was 94.7% (inactive) in experiment [4], 92.1% (inactive) in experiment [5], 89% in experiment [5] (setting [6]) and 92.1% in experiment [5] (setting [7]).

On to `CCN(CC(=O)NC(C)(C)C)C(=O)COc1c(Cl)cc(Cl)c2ccc(C)nc12`, for which the GFP response vs DMSO in experiment [1] was 100% (inactive); in experiment [1] (setting [6]), 101%; in experiment [1] (setting [7]), 99.7%; in experiment [3], 126% (inactive). In addition, the GFP response relative to DMSO in experiment [2] is 127% (inactive); in experiment [2] (setting [8]), 121%; in experiment [2] (setting [9]) it was 125%. Also, the GFP response, % of DMSO in experiment [4] was 102% (inactive); in experiment [5], 108% (inactive); in experiment [5] (setting [6]) it was 111%; in experiment [5] (setting [7]), 100%.

In the case of `S=c1[nH]nc(-c2ccco2)n1/N=C/C(Cl)=C/c1ccccc1`, the GFP response vs DMSO in experiment [1] was 98.4% (inactive); in experiment [1] (setting [6]), 98.5%; in experiment [1] (setting [7]), 98.3%; in experiment [3] it was 112% (inactive). The values for the GFP response relative to DMSO in experiment [2], in experiment [2] (setting [8]) and in experiment [2] (setting [9]) were 129% (inactive), 121% and 131%, respectively. The GFP response, % of DMSO in experiment [4] was 95.6% (inactive); in experiment [5], 97.8% (inactive); in experiment [5] (setting [6]), 100%; in experiment [5] (setting [7]), 94.5%.

Consider `CCCC(=O)Nc1ccc(NC(=O)c2cc3ccccc3o2)c(OC)c1`, for which the GFP response vs DMSO in experiment [1] is 98.8% (inactive); in experiment [1] (setting [6]) it was 98.4%; in experiment [1] (setting [7]), 98%; in experiment [3], 103% (inactive). Moreover, the results for the GFP response relative to DMSO in experiment [2], in experiment [2] (setting [8]) and in experiment [2] (setting [9]) were 98.2% (inactive), 99.1% and 98.4%, respectively. Moreover, the GFP response, % of DMSO in experiment [4] is 102% (inactive); in experiment [5], 97.3% (inactive); in experiment [5] (setting [6]), 99.2%; in experiment [5] (setting [7]), 87%.

`COCC(=O)Nc1cc([N+](=O)[O-])ccc1C`: the GFP response vs DMSO in experiment [1] is 99.5% (inactive); in experiment [1] (setting [6]), 101%; in experiment [1] (setting [7]), 99.8%; in experiment [3], 102% (inactive). Moreover, the GFP response relative to DMSO is 101% (inactive) in experiment [2], 99.3% in experiment [2] (setting [8]) and 99.5% in experiment [2] (setting [9]). Moreover, the GFP response, % of DMSO is 98.4% (inactive) in experiment [4], 99.3% (inactive) in experiment [5], 100% in experiment [5] (setting [6]) and 98% in experiment [5] (setting [7]).

Regarding `O=C(COc1ccccc1)Nc1c2c(nn1-c1ccccc1)CS(=O)C2` (stereo not drawn), the GFP response vs DMSO was 97.1% (inactive) in experiment [1], 96.4% in experiment [1] (setting [6]), 96.5% in experiment [1] (setting [7]) and 103% (inactive) in experiment [3]. Moreover, the values for the GFP response relative to DMSO in experiment [2], in experiment [2] (setting [8]) and in experiment [2] (setting [9]) were 97.7% (inactive), 99% and 96.4%, respectively. Further, the GFP response, % of DMSO in experiment [4] is 104% (inactive); in experiment [5] it was 98.6% (inactive); in experiment [5] (setting [6]), 97.6%; in experiment [5] (setting [7]) it was 100%.

Consider `Cc1ccc(C(=O)O)cc1N1C(=O)c2cccc3cc(Br)cc(c23)C1=O`, for which the GFP response vs DMSO is 101% (inactive) in experiment [1], 98.6% in experiment [1] (setting [6]), 100% in experiment [1] (setting [7]) and 103% (inactive) in experiment [3]. Moreover, the GFP response relative to DMSO in experiment [2] is 102% (inactive); in experiment [2] (setting [8]) it was 99.1%; in experiment [2] (setting [9]), 105%. The GFP response, % of DMSO in experiment [4] is 101% (inactive); in experiment [5], 97.3% (inactive); in experiment [5] (setting [6]), 97.4%; in experiment [5] (setting [7]), 98.1%.

For `O=C(N/N=C/c1cccc(Oc2ccccc2)c1)c1ccncc1`, the GFP response vs DMSO in experiment [1] was 96.7% (inactive); in experiment [1] (setting [6]), 97.3%; in experiment [1] (setting [7]), 95.4%; in experiment [3] it was 103% (inactive). Moreover, the GFP response relative to DMSO is 107% (inactive) in experiment [2], 99% in experiment [2] (setting [8]) and 108% in experiment [2] (setting [9]). Also, the GFP response, % of DMSO in experiment [4] is 103% (inactive); in experiment [5] it was 95.8% (inactive); in experiment [5] (setting [6]) it was 97.6%; in experiment [5] (setting [7]), 96%.
